# Measured values reported in ChEMBL document CHEMBL3593157, “Discovery of a 1-isopropyltetrahydroisoquinoline derivative as an orally active N-type calcium channel blocker for neuropathic pain” (Bioorg Med Chem, 2015).
# How the values were obtained:
# [1] = Inhibition of N-type calcium channel in human IMR-32 cells by FLIPR assay; format: cell-based
# Outline: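 Fluorometric imaging plate reader calcium assay in IMR-32 human neuroblastoma cells. Nitrendipine present to block endogenous L-type calcium channels. IC50 determined in duplicate in one experiment.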
# [2] = molecular target: Cytochrome P450 2D6 (Homo sapiens, UniProt P10635); experiment: Inhibition of CYP2D6 in human liver microsomes using dextromethorphan as substrate preincubated for 30 mins before substrate addition measured after 20 mins by LC-MS/MS analysis
# Sequence of Cytochrome P450 2D6 (P10635 whole entry): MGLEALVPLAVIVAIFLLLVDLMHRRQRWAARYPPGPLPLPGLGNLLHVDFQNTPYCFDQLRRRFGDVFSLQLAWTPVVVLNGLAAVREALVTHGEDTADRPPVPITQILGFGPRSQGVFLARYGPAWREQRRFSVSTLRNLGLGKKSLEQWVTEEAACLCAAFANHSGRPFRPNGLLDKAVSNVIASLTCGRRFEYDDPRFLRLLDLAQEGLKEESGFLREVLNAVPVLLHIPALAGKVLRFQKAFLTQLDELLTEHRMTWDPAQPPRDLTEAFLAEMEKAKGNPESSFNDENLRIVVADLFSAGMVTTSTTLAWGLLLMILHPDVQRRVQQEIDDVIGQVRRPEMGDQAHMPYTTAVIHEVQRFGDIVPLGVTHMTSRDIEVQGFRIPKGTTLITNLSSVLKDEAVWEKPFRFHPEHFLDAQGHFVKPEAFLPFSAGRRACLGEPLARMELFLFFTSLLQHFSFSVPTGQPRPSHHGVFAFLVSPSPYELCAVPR
# [3] = system: Mus musculus; experiment: Antinociceptive activity in intrathecally dosed ddY mouse assessed as reduction of formalin-induced paw lifting/licking behavior administered 15 mins before formalin challenge measured after 15 to 25 mins; format: functional
# Outline: (§1)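 Male ddY mice given an intrathecal bolus. After 15 min, 2% formalin (20 µL) injected subcutaneously into the plantar hindpaw. Total lifting/licking time recorded for 0–10 min (first phase) and 15–25 min (second phase). Mean of n = 6 against vehicle, Dunnett's test. ED50 in nmol/body.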
# [4] = system: Mus musculus; experiment: Toxicity in intrathecally dosed ddY mouse at 10 to 100 […] measured up to 25 mins; format: organism-based; conditions: in vivo, icv_or_intrathecal
# [5] = molecular target: Cytochrome P450 2C9 (Homo sapiens, UniProt P11712); experiment: Inhibition of recombinant human CYP2C9 using 7-methoxy-4-trifluoromethylcoumarin as substrate after 45 mins by fluorescence-based assay; format: ADME
# Sequence of Cytochrome P450 2C9 (P11712 whole entry): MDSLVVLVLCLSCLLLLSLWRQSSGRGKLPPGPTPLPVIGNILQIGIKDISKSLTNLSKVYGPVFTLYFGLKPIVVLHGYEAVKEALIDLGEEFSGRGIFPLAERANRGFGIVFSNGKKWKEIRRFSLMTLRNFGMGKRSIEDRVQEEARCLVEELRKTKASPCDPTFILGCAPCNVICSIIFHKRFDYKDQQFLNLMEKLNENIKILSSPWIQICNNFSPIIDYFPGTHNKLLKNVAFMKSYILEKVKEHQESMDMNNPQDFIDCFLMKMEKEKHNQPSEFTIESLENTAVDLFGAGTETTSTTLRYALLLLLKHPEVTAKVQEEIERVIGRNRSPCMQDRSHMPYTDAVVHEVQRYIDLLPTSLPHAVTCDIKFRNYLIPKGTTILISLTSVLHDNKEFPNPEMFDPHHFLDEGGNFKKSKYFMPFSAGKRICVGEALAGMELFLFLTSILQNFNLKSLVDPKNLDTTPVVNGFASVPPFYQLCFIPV
# [6] = system: Rattus norvegicus; experiment: Neurotoxicity in Sprague-Dawley rat assessed as effect on motor coordination by measuring time spent on rod at 30 mg/kg, po by rotarod test; format: toxicity, organism-based; conditions: in vivo
# Outline: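 Motor coordination in Sprague-Dawley rats after oral dosing, assessed by an accelerating rotarod test.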
# [7] = Lipophilicity, log D of the compound at pH 7.4; format: physicochemical
# Outline: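 cLogD at pH 7.4 calculated with ACD/PhysChem Batch rather than measured.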
# [8] = Aqueous solubility of the compound in Japanese Pharmacopoeia 1st fluid at pH 1.2; format: physicochemical
# Outline: (§2)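 Solubility measured in Japanese Pharmacopoeia 1st fluid for the dissolution test (pH 1.2) and 2nd fluid (pH 6.8).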
# [9] = Aqueous solubility of the compound in Japanese Pharmacopoeia 2nd fluid at pH 6.8; format: physicochemical; outline: as §2
# [10] = molecular target: Voltage-gated inwardly rectifying potassium channel KCNH2 (Homo sapiens, UniProt Q12809); experiment: Inhibition of human ERG expressed in CHO cells after 10 mins by Rb efflux assay; format: cell-based
# Sequence of Voltage-gated inwardly rectifying potassium channel KCNH2 (Q12809 whole entry): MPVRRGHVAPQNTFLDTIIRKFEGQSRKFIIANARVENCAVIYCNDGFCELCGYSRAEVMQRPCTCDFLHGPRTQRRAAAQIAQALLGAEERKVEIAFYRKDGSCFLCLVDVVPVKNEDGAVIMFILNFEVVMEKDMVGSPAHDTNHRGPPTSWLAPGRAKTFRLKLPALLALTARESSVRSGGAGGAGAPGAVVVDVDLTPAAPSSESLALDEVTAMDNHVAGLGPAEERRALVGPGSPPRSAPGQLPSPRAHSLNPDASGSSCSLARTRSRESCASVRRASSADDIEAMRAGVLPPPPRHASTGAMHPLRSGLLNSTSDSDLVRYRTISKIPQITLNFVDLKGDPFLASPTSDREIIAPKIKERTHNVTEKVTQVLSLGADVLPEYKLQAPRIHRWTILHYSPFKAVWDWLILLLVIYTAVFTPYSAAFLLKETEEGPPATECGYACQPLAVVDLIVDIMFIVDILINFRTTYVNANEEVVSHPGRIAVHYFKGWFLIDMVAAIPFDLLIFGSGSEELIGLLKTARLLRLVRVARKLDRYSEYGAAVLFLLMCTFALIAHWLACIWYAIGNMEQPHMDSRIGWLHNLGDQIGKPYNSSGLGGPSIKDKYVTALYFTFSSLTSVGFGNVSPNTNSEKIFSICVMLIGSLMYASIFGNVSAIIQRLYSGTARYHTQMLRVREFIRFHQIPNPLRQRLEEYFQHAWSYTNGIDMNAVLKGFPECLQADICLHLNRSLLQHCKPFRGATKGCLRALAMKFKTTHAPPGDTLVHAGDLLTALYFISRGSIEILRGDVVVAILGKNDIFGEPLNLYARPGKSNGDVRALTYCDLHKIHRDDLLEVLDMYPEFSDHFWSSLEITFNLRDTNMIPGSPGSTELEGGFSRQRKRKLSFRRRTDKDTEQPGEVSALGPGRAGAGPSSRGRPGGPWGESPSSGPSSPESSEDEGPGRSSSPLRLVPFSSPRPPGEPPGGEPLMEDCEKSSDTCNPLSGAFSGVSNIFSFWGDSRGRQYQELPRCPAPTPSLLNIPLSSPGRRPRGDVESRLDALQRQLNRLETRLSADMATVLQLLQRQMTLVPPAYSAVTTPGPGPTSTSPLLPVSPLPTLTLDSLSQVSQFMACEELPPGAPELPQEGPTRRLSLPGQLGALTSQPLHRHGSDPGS
# [11] = system: Mus musculus; experiment: Antinociceptive activity in intrathecally dosed ddY mouse assessed as reduction of formalin-induced paw lifting/licking behavior administered 15 mins before formalin challenge measured up to 10 mins; format: functional; outline: as §1
# [12] = system: Mus musculus; experiment: Antinociceptive activity in ddY mouse assessed as inhibition of formalin-induced paw lifting/licking behavior at 100 mg/kg, po administered 15 mins before formalin challenge measured up to 15 to 25 mins; format: functional
# Outline: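 Male ddY mice dosed orally at 100 mg/kg. 2% formalin (20 µL) injected subcutaneously into the plantar hindpaw. Lifting/licking time in the second phase (15–25 min) expressed as % inhibition.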
# [13] = Intrinsic clearance in human liver microsomes at 0.2 uM measured up to 45 mins by LC-MS/MS analysis; format: ADME; conditions: read-out: CLH
# Outline: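 Human liver microsomes (0.2 mg protein/mL) in 100 mM Na+–K+ phosphate buffer pH 7.4 with 1 mM NADPH and 0.1 mM EDTA, preincubated 5 min at 37 °C. Compound at 0.2 µM final, sampled at 0, 15, 30 and 45 min. Residual compound measured by LC–MS/MS. CLint = disappearance rate constant / microsomal protein, from a least-squares linear fit.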
# [14] = system: Rattus norvegicus; experiment: Analgesic activity in po dosed Sprague-Dawley rat L5/L6 spinal nerve ligation model assessed as reduction of mechanical allodynia; format: functional, organism-based
# Outline: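 Male Sprague-Dawley rats with L5/L6 spinal nerve ligation (Chung method). Compound given orally at 1 to 10 mg/kg. Hindpaw withdrawal threshold to mechanical stimuli measured on the operated and non-operated sides against vehicle groups, n = 8. ED50 derived from the dose-response. Dunnett's test against the operated-side vehicle group.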
smiles,measurement,setting,value
CC(C)C1c2cc(F)ccc2CCN1C(=O)CNCC1(O)CCCCC1 (stereo not drawn),IC50,[1],1300 nM
same,IC50,[2],680 nM
CC(C)C1c2ccc(F)cc2CCN1C(=O)CNCC1(O)CCCCC1 (stereo not drawn),IC50,[1],890 nM
same,IC50,[2],390 nM
O=C(CNCC1(O)CCCCC1)N1CCc2ccccc2[C@@H]1c1ccccc1,IC50,[1],1000 nM
same,IC50,[2],< 390 nM
CC1c2ccccc2CCN1C(=O)CNCC1(O)CCCCC1 (stereo not drawn),IC50,[1],2900 nM
Cc1cccc2c1CCN(C(=O)CNCC1(O)CCCCC1)C2C(C)C (stereo not drawn),IC50,[1],1400 nM
same,IC50,[2],< 780 nM
O=C(CNCC1(O)CCCCC1)N1CCc2ccccc2C1C1CCOCC1 (stereo not drawn),IC50,[1],4100 nM
COc1ccc2c(c1)C(C(C)C)N(C(=O)CNCC1(O)CCCCC1)CC2 (stereo not drawn),IC50,[1],1600 nM
COc1ccc2c(c1)CCN(C(=O)CNCC1(O)CCCCC1)[C@@H]2C(C)C,IC50,[1],1900 nM
same,Activity,[3],Dose-dependent effect
same,ED50,[3],25.4 nmol
same,Activity,[4],Non-toxic
same,IC50,[5],> 50000 nM
same,Activity,[6],Non-toxic
same,logD,[7],2.4
same,solubility,[8],> 100 µg/mL
same,solubility,[9],> 100 µg/mL
same,IC50,[10],> 100000 nM
same,Activity,[11],Dose-dependent effect
same,ED50,[11],>100 nmol
same,inhibition in vivo at 100 mg/kg,[12],64%
same,CLint scaled at 0.2 µM,[13],101 mL/min/kg
same,Activity,[14],Dose-dependent effect
O=C(CNCC1(O)CCCCC1)N1CCc2ccccc2C1,IC50,[1],8000 nM
COC(C)(C)C1c2ccccc2CCN1C(=O)CNCC1(O)CCCCC1 (stereo not drawn),IC50,[1],3700 nM
CC(C)C1c2ccccc2CCN1C(=O)CNCC1(O)CCCCC1 (stereo not drawn),IC50,[1],1100 nM
O=C(CNCC1(O)CCCCC1)N1CCc2ccccc2C1C1CCCC1 (stereo not drawn),IC50,[1],990 nM
CC(C)C1c2c(F)cccc2CCN1C(=O)CNCC1(O)CCCCC1 (stereo not drawn),IC50,[1],1500 nM
CC(C)(O)C1c2ccccc2CCN1C(=O)CNCC1(O)CCCCC1 (stereo not drawn),IC50,[1],6100 nM
COc1ccc2c(c1)CCN(C(=O)CNCC1(O)CCCCC1)[C@H]2C(C)C,IC50,[1],2100 nM
same,IC50,[5],> 50000 nM
same,solubility,[8],> 100 µg/mL
same,solubility,[9],> 100 µg/mL
same,IC50,[10],> 100000 nM
same,CLint scaled at 0.2 µM,[13],188 mL/min/kg
Cc1ccc2c(c1)C(C(C)C)N(C(=O)CNCC1(O)CCCCC1)CC2 (stereo not drawn),IC50,[1],1400 nM
same,IC50,[2],< 780 nM
CCC(CC)C1c2ccccc2CCN1C(=O)CNCC1(O)CCCCC1 (stereo not drawn),IC50,[1],730 nM
same,IC50,[2],< 780 nM
COc1cccc2c1C(C(C)C)N(C(=O)CNCC1(O)CCCCC1)CC2 (stereo not drawn),IC50,[1],1400 nM
COc1ccc2c(c1)CCN(C(=O)CNCC1(O)CCCCC1)C2C(C)C (stereo not drawn),IC50,[1],1300 nM
Cc1cccc2c1C(C(C)C)N(C(=O)CNCC1(O)CCCCC1)CC2 (stereo not drawn),IC50,[1],1600 nM
same,IC50,[2],< 780 nM
CC(C)(C)C1c2ccccc2CCN1C(=O)CNCC1(O)CCCCC1 (stereo not drawn),IC50,[1],800 nM
same,IC50,[2],< 780 nM
